Results gathered from unrelated publications.
Protocols differ between the studies behind these lines.
Target: TGF-beta receptor type-2 (TGFBR2, Homo sapiens, UniProt P37173)

O=C(Nc1cnn(-c2csc(C(=O)NC3COC3)c2)c1)Nc1ccccc1Cl has a remaining activity of 113% (enzyme activity; inhibitor; 5 µM).
With N#CCCc1ccc2c(c1)-c1[nH]c3ccc([N+](=O)[O-])cc3c1CC(=O)N2 the remaining signal was 10.1% (cell-free assay; 0.5 µM).
NS(=O)(=O)c1cc(NC(=O)Cc2ccccc2)ccc1Oc1cccc(Cl)c1 gave a remaining binding of 87% (cell-free assay; competition with immobilised ligand; 1 µM).
The remaining signal of c1ccc(-c2[nH]ncc2-c2ccnc3ccccc23)nc1 is reported as 109% (cell-free assay; 0.5 µM).
The remaining binding of CNCc1ccccc1-c1csc([C@@H](C)Nc2nc(C)nc3cc(OC)c(OC)cc23)c1 is reported as 91% (cell-free assay; competition with immobilised ligand; 1 µM).
O=C1Nc2ccc(Cl)cc2C1=Cc1cc(Cl)c(O)c(Cl)c1 has a remaining signal of 94.9% (cell-free assay; 0.5 µM).
C[C@@H](c1cccc(C#N)c1)n1cc(Cl)cc(C(N)=O)c1=N has a remaining binding of 100% (cell-free assay; competition with immobilised ligand; 1 µM).
The remaining signal of Nc1ncnc2occ(-c3ccc(NC(=O)Nc4cc(C(F)(F)F)ccc4F)cc3)c12 is reported as 99% (cell-free assay; 20 µM).
For CCC(=O)N[C@@H]1CC[C@H](C(=O)N(C)c2ccc(-c3nc4ccccc4o3)cc2)C1, the remaining binding was 100% (cell-free assay; competition with immobilised ligand; 1 µM).
CC(C)(C)c1nc2c(s1)c1nc(N)ncc1c1ccc(NS(=O)(=O)c3c(F)cccc3F)c(F)c12 has a remaining activity of 81% (enzyme activity; inhibitor; radiometric; 1 µM).
With O=C(Nc1cnn(-c2csc(C(=O)NC3COC3)c2)c1)Nc1c(F)cccc1Cl the remaining activity was 82.6% (enzyme activity; inhibitor; 5 µM).
With CNC(=O)c1cc(Oc2ccc(NC(=O)Nc3ccc(Cl)c(C(F)(F)F)c3)cc2)ccn1 the remaining signal was 99.9% (cell-free assay; 0.5 µM).
